Screening data deposited in PubChem by The Scripps Research Institute Molecular Screening Center.
TAAR1 antagonist – human TAAR1 antagonism | Q96RJ0 | CHO RD-HGA16 TAAR1, Fluo-8 calcium fluorescence, antagonist | inhibition, % at 3 µM | actives 1.5% (n = 360,000) | AID 624466;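 active = inhibition above a per-plate cutoff, the mean inhibition of test compounds on that plate plus 3 SD, cut at about 49% in these data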;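 note: 0% = DMSO plus EC80 beta-PEA response and 100% = DMSO alone without agonist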
Target sequence (Q96RJ0 whole entry, looked up): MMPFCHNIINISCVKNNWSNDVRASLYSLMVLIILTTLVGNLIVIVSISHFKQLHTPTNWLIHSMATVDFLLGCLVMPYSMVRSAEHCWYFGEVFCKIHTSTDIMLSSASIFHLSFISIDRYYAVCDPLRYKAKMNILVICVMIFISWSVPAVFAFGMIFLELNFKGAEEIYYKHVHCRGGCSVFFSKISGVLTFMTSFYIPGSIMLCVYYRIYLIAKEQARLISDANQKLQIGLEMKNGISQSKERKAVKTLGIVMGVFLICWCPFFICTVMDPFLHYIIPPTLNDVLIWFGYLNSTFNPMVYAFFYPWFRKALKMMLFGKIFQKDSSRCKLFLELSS
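Test system – hTAAR1-expressing CHO RD-HGA16 cells, Gα16-coupled · Reagent – β-PEA at EC80 concentration, post-compound challenge · Compound dosing – 3 µM, single point · Timing – 140 s kinetic read after compound, 140 s after agonist · Detection – Fluo-8 intracellular calcium dye fluorescence, real-time kinetic reads · Control set – DMSO and EC80 PEA controls · Repeats – n of 1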
OXTR ag – human OXTR agonism; activation, % at 3 µM; AID 2435; actives 0.32% (n = 320,000); CHO-OTR cells, Fluo-8 calcium fluorescence; normalized: DMSO 0%, oxytocin 100%;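 active = activation above the mean of all tested compounds plus 3 SD, cutoff set per screening run, cut at about 20% in these data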;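 note: peak over basal fluorescence ratio from a 100 s FLIPR kinetic read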
Target sequence (P30559 whole entry, looked up): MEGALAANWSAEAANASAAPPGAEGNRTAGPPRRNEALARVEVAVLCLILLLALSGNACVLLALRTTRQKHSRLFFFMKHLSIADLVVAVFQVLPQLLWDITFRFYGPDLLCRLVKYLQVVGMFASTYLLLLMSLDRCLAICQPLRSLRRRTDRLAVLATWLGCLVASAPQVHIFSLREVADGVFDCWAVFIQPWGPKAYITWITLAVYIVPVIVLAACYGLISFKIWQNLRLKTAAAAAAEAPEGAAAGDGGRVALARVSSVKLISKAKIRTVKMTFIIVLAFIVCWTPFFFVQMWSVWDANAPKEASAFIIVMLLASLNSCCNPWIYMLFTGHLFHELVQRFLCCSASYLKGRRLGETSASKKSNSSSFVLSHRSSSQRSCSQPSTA
TAAR1 agonist – human TAAR1 agonism. CHO RD-HGA16 TAAR1, Fluo-8 calcium fluorescence; vehicle wells 0%, saturating PEA agonist 100%. actives 0.99% (n = 360,000). activation, % at 3 µM;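 active = activation above the mean activation of all test compounds in the run plus 3 SD, cut at about 38% in these data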
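System: CHO-derived RD-HGA16 cells with stable Gα16 and human TAAR1 / Times: 17-24 h plating, Fluo-8 75 min 37 °C, 30 min RT / Technique: calcium-sensitive Fluo-8 signal, excitation 470-495, emission 515-575 nm / Measure: % activation relative to PEA EC100 response / Benchmarks: DMSO and PEA EC100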
OXTR potentiate – potentiators of human oxytocin receptor; P30559; CHO-OTR cells, Fluo-8 calcium fluorescence, potentiator mode; 0% = oxytocin EC15, 100% = EC100; activation, % at 3 µM; actives 0.061% (n = 320,000); AID 2445;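 active = activation above that plate's cutoff, the mean activation of tested compounds plus 3 SD, cut at about 6.6% in these data, passing the limit was not always enough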;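 note: 100% uses oxytocin at 75 nM as the full agonist control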
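Assay system: CHO-OTR cells, human receptor / Also added: oxytocin at about EC15, sub-maximal agonist stimulus / Dosing: single dose, 3.0 µM nominal final compound concentration / Incubation: 6 min pre-incubation, 100 s read / Technique: Fluo-8 calcium dye fluorescence / Read-out: % activation vs EC15 and EC100 oxytocin / Benchmarks: EC15 oxytocin low, 75 nM oxytocin high / Replicates: singlicate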
V1aR counter – V1a receptor agonism, counter-screen for OXTR agonists. CHO-V1R cells, Fluo-8 calcium fluorescence, agonist mode; 0% DMSO, 100% 3 nM vasopressin. activation, % at 3 µM. actives 0.25% (n = 320,000);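 active = activation above the mean activation of all tested compounds plus 3 SD, per screening run, cut at about 20% in these data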;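 note: signal is peak over basal fluorescence ratio across a 100 second FLIPR read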
TAAR1 ag conf – confirmation of human TAAR1 agonists; shares compounds with TAAR1 agonist; CHO RD-HGA16 TAAR1, Fluo-8 calcium fluorescence; scaled: DMSO 0%, maximal phenethylamine 100%; activation, % at 3 µM; actives 82% (n = 2,400);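 active = activation above a cutoff set at the run's mean compound activation plus 3 SD, cut at about 39% in these data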
Ga16 ag counter – nonselective agonist in parental cells, TAAR1 agonist counter-screen; actives 50% (n = 2,400); CHO-Ga16 parental, Fluo-8 calcium fluorescence; normalized to maximal ATP response, DMSO zero; shares compounds with TAAR1 agonist; activation, % at 3 µM;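 active = activation above the run cutoff, the mean activation over all tested wells plus 3 SD, cut at about 12% in these data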;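 note: 0% = DMSO wells and 100% = maximal ATP response on the peak over basal ratio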
TAAR1 desens – counter-screen for human TAAR1 agonists: agonists that desensitize TAAR1. shares compounds with TAAR1 agonist. CHO RD-HGA16 hTAAR1, Fluo-8 calcium, beta-PEA response inhibition. actives 46% (n = 2,400). inhibition, % at 3 µM;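 active = inhibition above the run cutoff, the mean inhibition of all test compounds plus 3 SD, cut at about 49% in these data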;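 note: beta-PEA stimulus applied at its EC80; loss of beta-PEA calcium signal after compound pretreatment read as receptor desensitization; 0% = DMSO with beta-PEA at EC80 and 100% = DMSO alone without agonist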
Ga16 antag count – nonselective Ga16 antagonist in TAAR1 agonist counter-screen | shares compounds with TAAR1 agonist | CHO-Ga16 ATP-induced calcium, Fluo-8 fluorescence | inhibition, % at 3 µM | actives 39% (n = 2,400);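 active = inhibition above the plate's mean compound inhibition plus 3 SD, computed per plate, cut at about 22% in these data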;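 note: 0% = EC80 ATP with DMSO and 100% = DMSO wells without ATP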
* marks the source's active call; other numbers are inactive results; . = no result given. The list is not random: actives were taken first. Their share in the collection is about 2.3%.

SMILES | TAAR1 antagonist | OXTR ag | TAAR1 agonist | OXTR potentiate | V1aR counter | TAAR1 ag conf | Ga16 ag counter | TAAR1 desens | Ga16 antag count
COc1cc(-c2cc(C(=O)NCCc3ccc(S(N)(=O)=O)cc3)c3ccccc3n2)cc(OC)c1OC | 42 | -1 | 3 | 2 | 1 | . | . | . | .
CC(CCc1ccc(O)cc1)N(C)CCc1ccccc1 (centres undefined) | 6 | 2 | 49* | -1 | 1 | 61* | 5 | 5 | -6
Cc1nc(C(=O)NCCO)cc2c1[nH]c1ccccc12 | -1 | . | 0 | . | . | . | . | . | .
CC(C)c1ccc(/C=C/C(=O)NC(=S)NN2CCOCC2)cc1 | -14 | . | 3 | . | . | . | . | . | .
CN(C)CCN(C(=O)c1ccc(S(=O)(=O)N2CCCC2)cc1)c1nc2ccc(Br)cc2s1 | -20 | 2 | 7 | -8 | 2 | . | . | . | .
COc1cc(OC)cc(C(=O)NCCNc2nc3cc(C)cc(C)c3cc2C#N)c1 | 4 | -2 | -2 | 0 | -1 | . | . | . | .
COc1ccc(C(=O)NNC(=S)NC(=O)c2ccc(Br)o2)cc1OC | 11 | 3 | 50* | 0 | 5 | 21 | 13* | 12 | 9
CCOC(=O)c1cc(C)n(CCc2ccccc2)c1C | 20 | -2 | 51* | -2 | 0 | 64* | 6 | 47 | 9
COc1ccc(C(=O)NC(=S)NNC(=O)c2c(-c3ccccc3)noc2C)cc1OC | -1 | 21* | 68* | -17 | 29* | 70* | 47* | 24 | 11
CC1CC1C(=O)OCC(=O)NNC(=O)COc1ccc(Br)cc1 (centres undefined) | -15 | 0 | 1 | -4 | 0 | . | . | . | .
CN(C1CCCCC1)S(=O)(=O)c1ccc(C(=O)Nc2sc3c(c2C(N)=O)CC(C)(C)NC3(C)C)cc1 | 39 | 11 | 85* | -7 | 3 | 58* | 39* | 28 | 35*
CC1=CC(c2ccc(Cl)cc2)n2nc(NC(=O)CCC(=O)O)nc2N1 (centres undefined) | 10 | 0 | -1 | -5 | 1 | . | . | . | .
CCN1CCN(C(c2ccc(C(F)(F)F)cc2)c2ccc3cccnc3c2O)CC1 (centres undefined) | -3 | 5 | 29 | -5 | 2 | . | . | . | .
S=C(NCCc1ccccc1)N1CCn2cccc2C1c1cccnc1 (centres undefined) | 13 | 1 | 57* | -10 | 0 | 62* | 4 | 37 | 27*
COc1cccc(-c2csc(N3CCN(C(=O)Nc4ccccc4Cl)CC3)n2)c1 | 23 | -2 | 10 | -15 | 0 | . | . | . | .
CC(=O)N1c2ccc(S(=O)(=O)NCCc3ccc(S(N)(=O)=O)cc3)cc2CC1C (centres undefined) | 2 | 0 | 1 | -12 | -1 | . | . | . | .
COc1cccc(Nc2nc(C(N)Cc3ccc(F)cc3)cs2)n1 (centres undefined) | 24 | . | 62* | . | . | 38* | 20* | 23 | 29*
COc1ccc(-c2cc(C(=O)NCC(C)C)no2)cc1 | 42 | 2 | 72* | -5 | 2 | -1 | 2 | 77* | 20
O=C(COC(=O)/C=C/c1cccc(F)c1)NC1CCCCCC1 | 54* | -1 | 64* | 3 | 2 | 88* | 38* | 72* | 19
CCN1CNC(=S)N(CCc2ccccc2)C1 | 8 | 1 | 2 | -2 | 1 | . | . | . | .
COc1cc(SC)ccc1C(=O)Nc1ccncc1 | -14 | -2 | -2 | -5 | 0 | . | . | . | .
O=C(CSc1nc2[nH]ncc2c(=O)n1-c1ccccc1)c1ccc2c(c1)OCCO2 | 58* | 8 | 75* | -15 | 9 | 67* | 21* | 50* | 27*
NC(Cc1ccc(Cl)cc1)c1csc(Nc2ccc(-c3ccccc3)nn2)n1 (centres undefined) | 49* | . | 63* | . | . | 23 | 25* | 24 | 40*
COc1ccccc1CCn1cnc(-c2ccccc2OC)c1C(C)C | 29 | . | 52* | . | . | 79* | 7 | 60* | 14
CCCOc1ccc(C(=O)NNC(=S)NC(=O)c2cc(-c3ccccc3)nc3ccccc23)cc1 | 22 | 0 | 55* | -14 | 1 | 83* | 72* | 77* | 74*
SMILES | TAAR1 antagonist | OXTR ag | TAAR1 agonist | OXTR potentiate | V1aR counter | TAAR1 ag conf | Ga16 ag counter | TAAR1 desens | Ga16 antag count
Cn1c(NCCc2ccccc2)cc(=O)n(C)c1=O | . | -1 | . | 6 | 0 | . | -1 | . | 11
CCCOc1ccc(-c2cc(C(=O)NCC3CCCO3)c3ccccc3n2)cc1 (centres undefined) | 42 | -1 | 12 | -15 | 0 | . | . | . | .
Cc1ccsc1/C=N/NC(=O)Cn1nc(C)c([N+](=O)[O-])c1C | -6 | 0 | 45* | -6 | 1 | 72* | 0 | 55* | 6
O=S(=O)(NCCc1ccccc1)c1cccc2cccnc12 | -9 | -1 | 63* | -9 | -1 | 78* | 11 | 41 | 6
COCCN1CCN(C(=O)C2CCC(=O)N(Cc3ccccc3OC)C2)CC1 (centres undefined) | -13 | 1 | -1 | -5 | 0 | . | . | . | .
CC(=O)c1ccc(NC(=O)CC(NCCC2=CCCCC2)C(=O)O)cc1 (centres undefined) | -8 | 0 | 45* | -14 | 1 | 74* | 0 | 15 | -1
CC(NC(=O)/C(=C\c1ccco1)NC(=O)c1ccccc1Br)C(=O)O (centres undefined) | 5 | 1 | 0 | -6 | 1 | . | . | . | .
Nc1nc(Nc2cccc(F)c2)nc2ccccc12 | 82* | 0 | 98* | -11 | 0 | 91* | 5 | 94* | 6
C#CCN1[C@@H]2CCN(C2)c2cc(Br)ccc2S1(=O)=O | -8 | . | -1 | . | . | . | . | . | .
O=C(NNC(=S)NC(=O)c1ccc(Br)cc1)c1ccc([N+](=O)[O-])cc1 | 95* | 64* | 124* | -26 | 63* | 142* | 110* | 96* | 65*
CCCCCCCCN1C(=O)[C@H](CC(=O)NCCc2ccccc2OC)C[C@@]2(C(=O)OC)CCCCC=C12 | -7 | . | 51* | . | . | 81* | 1 | 65* | 13
CCCCOc1ccc(N2C(=O)CC(N(CCc3ccccc3)C(=O)/C=C/C(=O)O)C2=O)cc1 (centres undefined) | 1 | 0 | 67* | -1 | 0 | 78* | 2 | 31 | 0
S=C1NC[C@H](Cc2ccccc2)N1CC1CCN(CCCC2CCCCC2)CC1 | 5 | . | 2 | . | . | . | . | . | .
